The target in assay [1] is T1, Folylpolyglutamate synthase, mitochondrial (Mus musculus) (UniProt P48760).
T1 sequence (whole entry): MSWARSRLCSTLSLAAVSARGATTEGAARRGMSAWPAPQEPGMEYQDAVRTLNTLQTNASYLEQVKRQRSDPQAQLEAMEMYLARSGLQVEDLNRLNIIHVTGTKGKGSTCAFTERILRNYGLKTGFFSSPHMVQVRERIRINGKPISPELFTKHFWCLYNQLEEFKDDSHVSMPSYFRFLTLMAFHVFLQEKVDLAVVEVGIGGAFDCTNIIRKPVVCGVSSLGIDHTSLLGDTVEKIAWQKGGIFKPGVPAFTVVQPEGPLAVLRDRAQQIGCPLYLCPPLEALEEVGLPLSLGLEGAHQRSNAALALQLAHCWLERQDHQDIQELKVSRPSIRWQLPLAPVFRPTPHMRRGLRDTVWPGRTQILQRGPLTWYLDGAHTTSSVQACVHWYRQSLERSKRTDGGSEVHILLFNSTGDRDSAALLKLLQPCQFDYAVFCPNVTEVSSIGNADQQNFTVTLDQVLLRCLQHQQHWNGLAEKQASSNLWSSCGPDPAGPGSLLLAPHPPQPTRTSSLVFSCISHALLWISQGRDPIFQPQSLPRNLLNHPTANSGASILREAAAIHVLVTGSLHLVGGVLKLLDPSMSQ
Briefly: Activity (relative Km ) was evaluated in vitro by purified mouse liver folate polyglutamate synthetase (FPGS). A digest of the protocol:
(§1)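 Full saturation curves used duplicate assays at each of six concentrations, usually spanning 0.2–3 apparent Km. Kinetic values were derived by the Cleland method. Each value is expressed as a proportion of the PteGlu value from saturation curves run in the same experiment.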

In assay [2] the target is T1, Folylpolyglutamate synthase, mitochondrial (Mus musculus). Put plainly: Activity (relative Vmax) was evaluated in vitro by purified mouse liver folate polyglutamate synthetase (FPGS). In a few lines:
as §1

The species entered for assay [3] is Mus musculus. Put plainly: (§2) Inhibitory concentration against the growth of L1210 murine leukemia cells in tissue culture. Type of assay: functional, cell-based.
The subject of assay [4] is L1210. Described as §2. The settings on record: Mus musculus. Format: functional, cell-based.
For assay [5], the system named is Mus musculus. Briefly: In vivo activity (survivors) at optimal dose of 1 mg/kg, by intraperitoneal administration in BDF1 mice against L1210 leukemia cells; […] given as 5/22. Type of assay: functional.
The subject of assay [6] is Mus musculus. Put plainly: In vivo activity(%ILS) at optimal dose of 1 mg/kg, by intraperitoneal administration in BDF1 mice against L1210 leukemia cells. The settings on record: L1210, ip. Type of assay: functional.
For another assay, the target named is T2, Thymidylate synthase (Lactobacillus casei, UniProt P00469).
T2 sequence (P00469 whole entry): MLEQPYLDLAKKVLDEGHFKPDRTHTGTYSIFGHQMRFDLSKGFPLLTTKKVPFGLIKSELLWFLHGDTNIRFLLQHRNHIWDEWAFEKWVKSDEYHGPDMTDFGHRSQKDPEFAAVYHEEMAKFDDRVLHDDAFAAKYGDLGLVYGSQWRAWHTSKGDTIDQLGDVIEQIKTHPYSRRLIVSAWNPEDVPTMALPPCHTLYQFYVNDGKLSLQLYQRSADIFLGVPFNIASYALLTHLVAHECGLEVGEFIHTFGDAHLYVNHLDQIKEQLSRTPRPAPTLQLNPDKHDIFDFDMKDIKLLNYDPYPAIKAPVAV
Put plainly: In vitro inhibitory concentration against Lactobacillus casei thymidylate synthetase. Also on record: species or system Lacticaseibacillus casei.

The subject of assay [7] is L1210. The description is as §2. The settings on record: Mus musculus.
In assay [8] the test system is Mus musculus. Briefly: In vivo activity (survivors) at optimal dose of 4 mg/kg, by intraperitoneal administration in BDF1 mice against L1210 leukemia cells; […] given as 0/10. Type of assay: functional.
Assay [9] has as its system L1210. Put plainly: (§3) In vivo activity(%ILS) at optimal dose of 4 mg/kg, by intraperitoneal administration in BDF1 mice against L1210 leukemia cells. Type of assay: functional. The settings on record: Mus musculus, L1210, ip.
Assay [10] has as its target T1, Folylpolyglutamate synthase, mitochondrial (Mus musculus). Put plainly: Activity (relative Km) was evaluated in vitro by purified mouse liver folate polyglutamate synthetase (FPGS). A digest of the protocol: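 Partially purified mouse liver FPGS incubated with each substrate for 1 h at 37 °C. Full saturation curves were run in duplicate at six concentrations, usually 0.2–3 apparent Km, and products were isolated. Kinetic constants came from Cleland analysis. Km is expressed relative to PteGlu, taken from saturation curves run in the same experiment.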

The subject of assay [11] is Mus musculus. Briefly: In vivo activity (survivors) at optimal dose of 4mg/kg, by intraperitoneal administration in BDF1 mice against L1210 leukemia cells; […] given as 4/21. Format: functional.
In assay [12] the test system is Mus musculus. The assay is described as §3. Type of assay: functional. The settings on record: L1210, ip.

Structures are written as SMILES.

`Nc1nc(O)c2c(n1)NCC(CNc1ccc(C(=O)N[C@@H](CCC(=O)O)C(=O)O)cc1)N2` (stereo not given in full) yielded a Relative Km in assay [1] of 0.051. The same compound came in with a Relative Vmax in assay [2] of 1.31.

`Nc1nc(O)c2cc(CCc3ccc(C(=O)N[C@@H](CCC(=O)O)C(=O)O)cc3)cnc2n1`: in assay [1], the Relative Km worked out at 0.68. Besides, the Relative Vmax in assay [2] was found to be 0.9. For the same compound, the concentration for half-maximal inhibition (IC50) – broadly, the concentration that inhibits the measured activity by half – in the assay filed under Mus musculus [3] was over 100 µM.

In the case of `Nc1nc(=O)c2nc(CNc3ccc(C(=O)N[C@@H](CCC(=O)O)C(=O)O)cc3)cnc2[nH]1`, the Km app in [1] was found to be 1 rel. Further, the Relative Vmax in assay [2] was 1.

`Nc1nc(N)c2c(n1)NCC(CCc1ccc(C(=O)NC(CCC(=O)O)C(=O)O)cc1)C2` (stereo not given): the Relative Km in assay [1] came to 0.23. In assay [2], this compound had a Relative Vmax of 1.61. The IC50 turned out to be 0.0033 µM with L1210 [4] and 920 µM on Thymidylate synthase. The Survivors in the assay on Mus musculus [5] came to 5. Also, the increase in life span (ILS) (in general, how much longer treated animals lived than controls) at 1 mg/kg in the assay with Mus musculus [6] was found to be 111%.

As for `CN(Cc1cnc2nc(N)nc(N)c2n1)c1ccc(C(=O)N[C@@H](CCC(=O)O)C(=O)O)cc1` [METHOTREXATE], in the assay with L1210 [7], 0.01 µM corresponded to half-maximal inhibition (IC50). The same compound registered a Survivors in the assay on Mus musculus [8] of 0. The compound further returned an ILS at 4 mg/kg in the assay with L1210 [9] of 85%.

Turning to `Nc1nc2ncc(CCc3ccc(C(=O)N[C@@H](CCC(=O)O)C(=O)O)cc3)cc2c(=O)[nH]1`, half-maximal inhibition against Thymidylate synthase (IC50) required 77 µM.

In assay [1], `Nc1nc(O)c2c(n1)NCC(CCc1ccc(C(=O)NC(CCC(=O)O)C(=O)O)cc1)C2` (stereo not given) yielded a Relative Km of 0.05. In addition, in assay [2], the Relative Vmax amounted to 1.24. The IC50 was 0.059 µM in the assay listed under Mus musculus [3] and over 1000 µM against Thymidylate synthase.

Compound `Nc1nc(N)c2nc(CNc3ccc(C(=O)N[C@@H](CCC(=O)O)C(=O)O)cc3)cnc2n1` [AMINOPTERIN] registered a Relative Km in assay [1] of 0.21. Moreover, in assay [2], the Relative Vmax worked out at 1.5. In the assay with L1210 [4], this compound registered an IC50 of 0.0021 µM.

In the case of `Nc1nc(N)c2cc(CCc3ccc(C(=O)NC(CCC(=O)O)C(=O)O)cc3)cnc2n1` (stereo not given), the Relative Km in assay [10] is 0.86. For the same compound, the Relative Vmax in [2] was found to be 0.35. Moreover, the half-inhibitory concentration (IC50) in the assay with L1210 [4] was 0.017 µM; against Thymidylate synthase, 92 µM. The Survivors in the assay with Mus musculus [11] came out at 4. Also, in the assay on Mus musculus [12], the ILS at 4 mg/kg was 130%.

Values taken from ChEMBL document CHEMBL1122902, “Synthesis of the antileukemic agents 5,10-dideazaaminopterin and 5,10-dideaza-5,6,7,8-tetrahydroaminopterin” (J Med Chem, 1985).
